# Source: PubChem
# Lmaj promast: inhibitors of Leishmania major promastigote growth; Leishmania major promastigotes, resazurin fluorescence viability; actives 9% (n = 200,000); inhibition, % at 10 µM; AID 1063;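 further: promastigotes grown with compound for 44 hours at 28 °C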
# Arbovirus anti: antivirals against arbovirus infection. actives 0.37% (n = 200,000). inhibition, % at 10 µM. AID 1251. arbovirus infection cell-based antiviral screen; in the data active means inhibition above about 30%
# Rad51 HR inh: Rad51 (human) homologous recombination inhibition | Q06609 | hRad51 DNA strand exchange, fluorescence dequenching | inhibition, % at 10 µM | actives 0.085% (n = 200,000) | AID 1385;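 active means inhibition above 40% at the single screening dose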;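 further: 0% = DMSO control wells and 100% = blanks with heterologous ssDNA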
#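 Read-out basis: percent inhibition relative to plate controls and blanks / Assay system: human Rad51 nucleoprotein filaments preassembled on unlabelled ssDNA / Timing: filaments 15 min 37 °C, then compound 30 min / Control set: per-plate controls and blanks / Technique: fluorescence dequenching at 485/520 nm / Compound: 10 µM final, single point / Also added: Fluorescein- and BHQ1-tagged 47-mer duplex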
# CHOP inh: inhibitors of CHOP induction in ER stress response; CHO-K1 CHOP-promoter luciferase, tunicamycin-induced, 15-18 h; inhibition, % at 10 µM; actives 3.8% (n = 220,000); AID 2732;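 active means compounds that reduced the stress-induced luciferase reporter signal by more than about 70% of percent inhibition, limit read from the data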;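 further: 0% = tunicamycin plus vehicle and 100% = wells without tunicamycin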
# PKD1 kinase inh: blocks activity of human protein kinase D1; PKD1 kinase fluorescence polarization assay; inhibition, % (concentration not given with the values); actives 0.056% (n = 200,000); AID 797
# Wee1 degr inh: blocks degradation of human Wee1 kinase | P30291 | HeLa Luc-Wee1K328M stability, luciferase luminescence; 100% = proteasome inhibitor MG132 effect | reporter increase, % at 5 µM | actives 1.2% (n = 220,000) | AID 1321;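 active means activation above the mean of all tested compounds plus 3 SD, set per screening run, cut at about 8.8% in these data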;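 further: cells exposed to compound for 20 h before luminescence read; 0% = DMSO alone and 100% = MG132 at 30 µM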
# Starred values were filed as active, the others as inactive; · = not tested or not shown. The list is not random: actives were taken first. Their share in the collection is about 12%. Unless noted, no stated cut-off is given here; in the data, active means inhibition above about 50%; inactive means the rest.
SMILES,Lmaj promast,Arbovirus anti,Rad51 HR inh,CHOP inh,PKD1 kinase inh,Wee1 degr inh
CCCCN(C(=O)c1cccc2c(=O)c(C)c(-c3ccccc3)oc12)c1ccccc1,73*,-31,10,-9,-6,1
O=S(=O)(c1ccc(Br)cc1)N1CCN(c2ccc3nnc(-c4ccccc4)n3n2)CC1,41,-18,-9,80*,0,-1
CC1CCC(C(C)C)C2=C1C(C#N)(C#N)C(C#N)(C#N)C(c1ccccc1)N2 (stereo not drawn),100*,6,-11,-22,4,-2
CCCCNC(=S)N(Cc1c(C)noc1C)c1ccccc1,-4,-5,-4,8,3,-2
CCOC(=O)c1c(-c2ccc(C)o2)csc1NC(=O)COC(=O)c1ccc(NC(N)=O)cc1,-7,1,3,49,-2,2
COc1cccc(C(=O)N2CCC(N3CC(C)OC(C)C3)CC2)c1 (stereo not drawn),73*,7,·,-25,-9,-1
C/C(=N\OC(=O)c1ccc(Br)cc1)c1ccccn1,88*,-5,5,-2,-16,3
CN1CCN(C(=S)NC(=O)c2ccc(C(C)(C)C)cc2)CC1,-9,1,·,2,-8,6
Cc1cc(Nc2ccc3c(c2)OCCO3)c2ccccc2n1,95*,-13,·,-2,-7,-2
CC(C)n1c(NCc2cc(Cl)ccc2O)nc2ccccc21,66*,20,6,51,8,0
Cc1cc(O)cc(O)c1C=NCc1ccco1,6,12,·,-1,1,4
Cc1ccc(Cl)cc1NC(=S)NCc1cccn1C,51*,-8,2,3,-1,2
COc1ccc(/C=N/N2CCN(c3ccncc3S(=O)(=O)N3CCCCC3)CC2)cc1,36,-9,11,-19,4,-1
CC(=O)c1c(C)nn(CC(O)Cn2c3c(c4cc(C)ccc42)CCCC3=O)c1C (stereo not drawn),10,1,0,25,-14,-3
CCCCCC(O)(CCCCC)C(=O)NNc1ccccc1,40,-30,-4,91*,-4,0
COc1cc(OC)c(NC(=S)NCc2ccc(F)cc2)cc1Cl,12,2,17,-4,-9,0
Cc1ccc(C(NC(=O)NC(C)c2ccccc2)C(Cl)(Cl)Cl)cc1F (stereo not drawn),30,-13,-9,87*,-3,-2
CCN(CC)CCOC(=O)c1c(C)oc2ccc(OC)cc12,100*,6,5,23,1,0
CC[C@H]1OC(=O)[C@H](C)[C@@H](O[C@H]2C[C@@](C)(OC)[C@@H](O)[C@H](C)O2)[C@H](C)[C@@H](O[C@@H]2O[C@H](C)C[C@H](N(C)C)[C@H]2O)[C@](C)(O)C[C@@H](C)CN(C)[C@H](C)[C@@H](O)[C@]1(C)O,·,·,-3,·,·,·
Cc1ccccc1C(=O)Nc1ccc2c(C#N)c3nc4ccccc4nc3n2c1,47,-9,-120,96*,-6,-2
CC(C)(C)[C@@H]1C=C(C(=O)NCc2ccccc2)O[C@H](OCc2ccc(CO)cc2)C1,97*,5,·,21,0,1
O=C(C(c1ccccc1)c1ccccc1)N1CCN(Cc2ccc(Br)cc2)CC1,26,-4,-5,81*,-2,-4
Oc1ccc(COCc2ccccc2)c2cccnc12,101*,-10,-2,·,7,1
O=C(/C(=N\Nc1ccc(Br)cc1)Sc1nnnn1-c1ccccc1)c1ccccc1,-5,11,·,28,3,0
COc1ccc(OCC(=O)Nc2cc(-c3nn4c(C)nnc4s3)ccc2C)cc1,-7,-1,-2,54,-1,2
CC(C)(C)NC(=O)NC(=O)COC(=O)CNS(=O)(=O)/C=C/c1ccccc1,3,-1,-34,18,1,-2
COC(=O)c1ccc(OC(=O)CCc2cc(OC)c(OC)c(OC)c2)cc1,1,0,15,15,11,-3
CS(=O)(=O)N1CCc2cc(-c3csc(NC(=O)C(c4ccccc4)c4ccccc4)n3)ccc21,94*,-9,-4,41,13,5
Cc1ccc(N(CC(=O)NCCSc2ccccn2)S(=O)(=O)c2ccc(F)cc2)cc1,25,-10,-8,24,-4,-1
